Reference: ChEMBL document CHEMBL1926550, “Synthesis and antibacterial activity of naphthyridone derivatives containing mono/difluoro-methyloxime pyrrolidine scaffolds” (2012)
≈ marks a conversion by molar mass, not a printed value.

Key:
Type in all cases: functional
[1] = system: Escherichia coli; experiment: Antibacterial activity against Escherichia coli 09-2 after 18 hrs by two fold serial dilution method; conditions: 09-2, 18 h
Outline: (§1)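 Agar two-fold serial dilution in melted Mueller-Hinton agar, final concentrations 128 down to 0.008 μg/mL. Plates inoculated with 10⁴ cfu and incubated at 35 °C for 18 h. MIC taken as the lowest concentration giving no visible growth on the plate.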

[2] = system: Escherichia coli; experiment: Antibacterial activity against Escherichia coli 09-3 after 18 hrs by two fold serial dilution method; conditions: 09-3, 18 h; outline: as §1
[3] = system: Staphylococcus aureus; experiment: Antibacterial activity against methicillin-resistant Staphylococcus aureus 10-3 after 18 hrs by two fold serial dilution method; conditions: 10-3, 18 h
Outline: (§2)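 Agar two-fold serial dilution in melted Mueller-Hinton agar, 128 to 0.008 μg/mL. Plates inoculated with 10⁴ cfu, incubated 35 °C for 18 h. MIC taken as lowest concentration giving no visible growth on the plate.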

[4] = system: Staphylococcus epidermidis; experiment: Antibacterial activity against methicillin-sensitive Staphylococcus epidermidis 10-2 after 18 hrs by two fold serial dilution method; conditions: 10-2, 18 h; outline: as §1
[5] = system: Pseudomonas aeruginosa; experiment: Antibacterial activity against Pseudomonas aeruginosa 10-1 infected KM mouse systemic infection model assessed as decrease in mouse mortality administered orally twice after 1 and 4 hrs post infection measured up to 7 days; conditions: 10-1, po
Outline: (§3)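 Strains grown on MH agar at 35 °C for 18 h, suspended in gastric mucin. Male KM mice (19–21 g), groups of 10, infected intraperitoneally with 0.5 mL at 5–10× MLD. Four oral dose levels per drug at 1 and 4 h post infection. Mortality followed 7 days; ED50 with 95% confidence limits by Bliss method.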

[6] = system: Enterococcus faecium; experiment: Antibacterial activity against Enterococcus faecium 09-6 after 18 hrs by two fold serial dilution method; conditions: 09-6, 18 h; outline: as §1
[7] = system: Pseudomonas aeruginosa; experiment: Antibacterial activity against Pseudomonas aeruginosa 10-3 after 18 hrs by two fold serial dilution method; conditions: 10-3, 18 h; outline: as §1
[8] = system: Enterococcus faecium; experiment: Antibacterial activity against Enterococcus faecium 09-4 after 18 hrs by two fold serial dilution method; conditions: 09-4, 18 h; outline: as §1
[9] = system: Pseudomonas aeruginosa; experiment: Antibacterial activity against Pseudomonas aeruginosa 10-2 after 18 hrs by two fold serial dilution method; conditions: 10-2, 18 h; outline: as §1
[10] = system: Enterococcus faecium; experiment: Antibacterial activity against Enterococcus faecium 09-5 after 18 hrs by two fold serial dilution method; conditions: 09-5, 18 h; outline: as §1
[11] = system: Klebsiella pneumoniae; experiment: Antibacterial activity against Klebsiella pneumoniae 09-2 after 18 hrs by two fold serial dilution method; conditions: 09-2, 18 h; outline: as §1
[12] = system: Escherichia coli; experiment: Antibacterial activity against Escherichia coli 09-1 after 18 hrs by two fold serial dilution method; conditions: 09-1, 18 h; outline: as §1
[13] = system: Enterococcus faecalis; experiment: Antibacterial activity against Enterococcus faecalis 09-1 after 18 hrs by two fold serial dilution method; conditions: 09-1, 18 h; outline: as §1
[14] = system: Klebsiella pneumoniae; experiment: Antibacterial activity against Klebsiella pneumoniae 10-3 after 18 hrs by two fold serial dilution method; conditions: 10-3, 18 h; outline: as §1
[15] = system: Enterococcus faecium; experiment: Antibacterial activity against Enterococcus faecium 09-1 after 18 hrs by two fold serial dilution method; conditions: 09-1, 18 h; outline: as §1
[16] = system: Staphylococcus aureus; experiment: Antibacterial activity against methicillin-resistant Staphylococcus aureus 10-4 after 18 hrs by two fold serial dilution method; conditions: 10-4, 18 h; outline: as §2
[17] = system: Staphylococcus aureus; experiment: Antibacterial activity against methicillin-resistant Staphylococcus aureus 10-1 after 18 hrs by two fold serial dilution method; conditions: 10-1, 18 h; outline: as §2
[18] = system: Enterococcus faecalis; experiment: Antibacterial activity against Enterococcus faecalis 09-2 after 18 hrs by two fold serial dilution method; conditions: 09-2, 18 h; outline: as §1
[19] = system: Klebsiella pneumoniae; experiment: Antibacterial activity against Klebsiella pneumoniae 10-3 infected KM mouse systemic infection model assessed as decrease in mouse mortality administered orally twice after 1 and 4 hrs post infection measured up to 7 days; conditions: 10-3, po; outline: as §3
[20] = system: Pseudomonas aeruginosa; experiment: Antibacterial activity against Pseudomonas aeruginosa 10-1 after 18 hrs by two fold serial dilution method; conditions: 10-1, 18 h; outline: as §1
[21] = system: Staphylococcus epidermidis; experiment: Ratio of gemifloxacin ED50 to compound ED50 for methicillin-resistant Staphylococcus epidermidis 10-4 infected KM mouse systemic infection model
[22] = system: Staphylococcus epidermidis; experiment: Antibacterial activity against methicillin-resistant Staphylococcus epidermidis 10-4 infected KM mouse systemic infection model assessed as decrease in mouse mortality administered orally twice after 1 and 4 hrs post infection measured up to 7 days; conditions: 10-4, po; outline: as §3
[23] = system: Staphylococcus aureus; experiment: Antibacterial activity against methicillin-sensitive Staphylococcus aureus 10-2 after 18 hrs by two fold serial dilution method; conditions: 10-2, 18 h; outline: as §1
[24] = system: Escherichia coli; experiment: Antibacterial activity against Escherichia coli 10-2 after 18 hrs by two fold serial dilution method; conditions: 10-2, 18 h; outline: as §1
[25] = system: Staphylococcus aureus; experiment: Antibacterial activity against Staphylococcus aureus ATCC 25923 after 18 hrs by two fold serial dilution method; conditions: ATCC 25923, 18 h; outline: as §1
[26] = system: Staphylococcus epidermidis; experiment: Ratio of ciprofloxacin ED50 to compound ED50 for methicillin-resistant Staphylococcus epidermidis 10-4 infected KM mouse systemic infection model
[27] = system: Enterococcus faecium; experiment: Antibacterial activity against Enterococcus faecium 09-3 after 18 hrs by two fold serial dilution method; conditions: 09-3, 18 h; outline: as §1
[28] = system: Streptococcus pneumoniae; experiment: Antibacterial activity against Streptococcus pneumoniae 10-1 after 18 hrs by two fold serial dilution method; conditions: 10-1, 18 h; outline: as §1
[29] = system: Staphylococcus aureus; experiment: Antibacterial activity against methicillin-resistant Staphylococcus aureus 10-2 after 18 hrs by two fold serial dilution method; conditions: 10-2, 18 h; outline: as §2
[30] = system: Staphylococcus aureus; experiment: Antibacterial activity against methicillin-sensitive Staphylococcus aureus 10-1 after 18 hrs by two fold serial dilution method; conditions: 10-1, 18 h; outline: as §1
[31] = system: Staphylococcus aureus; experiment: Antibacterial activity against methicillin-sensitive Staphylococcus aureus 10-5 after 18 hrs by two fold serial dilution method; conditions: 10-5, 18 h; outline: as §1
[32] = system: Klebsiella pneumoniae; experiment: Antibacterial activity against Klebsiella pneumoniae 10-1 after 18 hrs by two fold serial dilution method; conditions: 10-1, 18 h; outline: as §1
[33] = system: Staphylococcus aureus; experiment: Antibacterial activity against methicillin-sensitive Staphylococcus aureus 10-6 after 18 hrs by two fold serial dilution method; conditions: 10-6, 18 h; outline: as §1
[34] = system: Staphylococcus epidermidis; experiment: Antibacterial activity against methicillin-resistant Staphylococcus epidermidis 10-4 after 18 hrs by two fold serial dilution method; conditions: 10-4, 18 h; outline: as §2
[35] = system: Escherichia coli; experiment: Antibacterial activity against Escherichia coli 10-2 infected KM mouse systemic infection model assessed as decrease in mouse mortality administered orally twice after 1 and 4 hrs post infection measured up to 7 days; conditions: 10-2, po; outline: as §3
[36] = system: Staphylococcus epidermidis; experiment: Antibacterial activity against methicillin-resistant Staphylococcus epidermidis 10-1 after 18 hrs by two fold serial dilution method; conditions: 10-1, 18 h; outline: as §2
[37] = system: Escherichia coli; experiment: Antibacterial activity against Escherichia coli 10-1 after 18 hrs by two fold serial dilution method; conditions: 10-1, 18 h; outline: as §1
[38] = system: Enterococcus faecium; experiment: Antibacterial activity against Enterococcus faecium 09-2 after 18 hrs by two fold serial dilution method; conditions: 09-2, 18 h; outline: as §1
[39] = system: Escherichia coli; experiment: Antibacterial activity against Escherichia coli 10-3 after 18 hrs by two fold serial dilution method; conditions: 10-3, 18 h; outline: as §1
[40] = system: Staphylococcus aureus; experiment: Antibacterial activity against methicillin-sensitive Staphylococcus aureus 10-4 after 18 hrs by two fold serial dilution method; conditions: 10-4, 18 h; outline: as §1
[41] = system: Pseudomonas aeruginosa; experiment: Antibacterial activity against Pseudomonas aeruginosa ATCC 27853 after 18 hrs by two fold serial dilution method; conditions: ATCC 27853, 18 h; outline: as §1
[42] = system: Staphylococcus aureus; experiment: Antibacterial activity against methicillin-resistant Staphylococcus aureus 10-2 infected KM mouse systemic infection model assessed as decrease in mouse mortality administered orally twice after 1 and 4 hrs post infection measured up to 7 days; conditions: 10-2, po; outline: as §3
[43] = system: Staphylococcus epidermidis; experiment: Antibacterial activity against methicillin-sensitive Staphylococcus epidermidis 10-1 after 18 hrs by two fold serial dilution method; conditions: 10-1, 18 h; outline: as §1
[44] = system: Staphylococcus aureus; experiment: Antibacterial activity against methicillin-sensitive Staphylococcus aureus 10-3 after 18 hrs by two fold serial dilution method; conditions: 10-3, 18 h; outline: as §1
[45] = system: Escherichia coli; experiment: Antibacterial activity against Escherichia coli ATCC 25922 after 18 hrs by two fold serial dilution method; conditions: ATCC 25922, 18 h; outline: as §1
[46] = system: Staphylococcus epidermidis; experiment: Antibacterial activity against methicillin-resistant Staphylococcus epidermidis 10-2 after 18 hrs by two fold serial dilution method; conditions: 10-2, 18 h; outline: as §2

## NCC1CN(c2nc3c(cc2F)c(=O)c(C(=O)O)cn3C2CC2)C/C1=N\OCF (racemic)
[1]
  MIC: 32 µg/mL (≈ 78.6 µM)
[2]
  MIC: 32 µg/mL (≈ 78.6 µM)
[3]
  MIC: 32 µg/mL (≈ 78.6 µM)
[4]
  MIC: 64 µg/mL (≈ 157 µM)
[5]
  ED50: 39.3 mg/kg
[6]
  MIC: 0.03 µg/mL (≈ 0.0736 µM)
[7]
  MIC: 4 µg/mL (≈ 9.82 µM)
[8]
  MIC: 0.06 µg/mL (≈ 0.147 µM)
[9]
  MIC: 32 µg/mL (≈ 78.6 µM)
[10]
  MIC: 32 µg/mL (≈ 78.6 µM)
[11]
  MIC: 32 µg/mL (≈ 78.6 µM)
[12]
  MIC: 32 µg/mL (≈ 78.6 µM)
[13]
  MIC: 8 µg/mL (≈ 19.6 µM)
[14]
  MIC: 0.5 µg/mL (≈ 1.23 µM)
[15]
  MIC: 32 µg/mL (≈ 78.6 µM)
[16]
  MIC: 64 µg/mL (≈ 157 µM)
[17]
  MIC: 32 µg/mL (≈ 78.6 µM)
[18]
  MIC: 32 µg/mL (≈ 78.6 µM)
[19]
  ED50: > 160 mg/kg
[20]
  MIC: 0.5 µg/mL (≈ 1.23 µM)
[21]
  Ratio ED50: 3
[22]
  ED50: 8 mg/kg
[23]
  MIC: 8 µg/mL (≈ 19.6 µM)
[24]
  MIC: 0.5 µg/mL (≈ 1.23 µM)
[25]
  MIC: 0.015 µg/mL (≈ 0.0368 µM)
[26]
  Ratio ED50: 3.1
[27]
  MIC: 16 µg/mL (≈ 39.3 µM)
[28]
  MIC: 0.06 µg/mL (≈ 0.147 µM)
[29]
  MIC: 2 µg/mL (≈ 4.91 µM)
[30]
  MIC: 0.06 µg/mL (≈ 0.147 µM)
[31]
  MIC: 0.125 µg/mL (≈ 0.307 µM)
[32]
  MIC: 0.03 µg/mL (≈ 0.0736 µM)
[33]
  MIC: 0.5 µg/mL (≈ 1.23 µM)
[34]
  MIC: 2 µg/mL (≈ 4.91 µM)
[35]
  ED50: 8.79 mg/kg
[36]
  MIC: 2 µg/mL (≈ 4.91 µM)
[37]
  MIC: 32 µg/mL (≈ 78.6 µM)
[38]
  MIC: 32 µg/mL (≈ 78.6 µM)
[39]
  MIC: 16 µg/mL (≈ 39.3 µM)
[40]
  MIC: 0.25 µg/mL (≈ 0.614 µM)
[41]
  MIC: 0.5 µg/mL (≈ 1.23 µM)
[42]
  ED50: 16.9 mg/kg
[43]
  MIC: 32 µg/mL (≈ 78.6 µM)
[44]
  MIC: 0.03 µg/mL (≈ 0.0736 µM)
[45]
  MIC: 0.008 µg/mL (≈ 0.0196 µM)
[46]
  MIC: 1 µg/mL (≈ 2.45 µM)
